Reference: ChEMBL document CHEMBL3616446, “Structure activity optimization of 6H-pyrrolo[2,3-e][1,2,4]triazolo[4,3-a]pyrazines as Jak1 kinase inhibitors” (Bioorg Med Chem Lett, 2015)

What was measured:
UT7 = assay: Selectivity ratio for inhibition of JAK2 in human UT7 cells to inhibition of JAK1 in human TF1 cells; type: cell-based
Outline: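 Cell-based pSTAT read-outs. Jak1: IL-6-stimulated pSTAT3 in TF-1 cells. Jak2: Epo-stimulated pSTAT5 in UT-7 cells. Full-length endogenous Jak at cellular ATP levels. Run in 96-well format, some in 384-well. Ratio = Jak2 cellular value / Jak1 cellular value.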

[1] = AUC (0 to infinity) in Sprague-Dawley rat at 10 mg/kg, po; type: ADME, organism-based; design: dose 10 mg/kg, time infinity, route oral; conditions: in vivo
[2] = Cmax in Sprague-Dawley rat at 10 mg/kg, po; type: ADME, organism-based; design: dose 10 mg/kg, route oral; conditions: in vivo
Rattus norvegicus = assay: Antiinflammatory activity in Lewis rat assessed as inhibition of concanavalin A-induced IFNgamma production administered 30 mins prior to concanavalin A challenge measured at 4 hrs by ELISA; type: functional; design: concentration or dose not given beside the values
[3] = Plasma clearance in Sprague-Dawley rat at 5 mg/kg, iv; type: ADME, organism-based
[4] = Oral bioavailability in Sprague-Dawley rat at 10 mg/kg; type: ADME, organism-based; conditions: in vivo
[5] = Metabolic stability in Sprague-Dawley rat microsomes assessed as compound remaining at 1 uM measured at 25 mins; type: ADME, Microsome; conditions: read-out: Stability
Outline: (§1)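 Microsomes at 0.25 mg protein with 1 mM NADPH and 1 µM compound, incubated 25 min at 37 °C; % parent remaining at 25 min. Rat: pooled male SD microsomes. Human: pooled male/female microsomes.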

[6] = Metabolic stability in human microsomes assessed as compound remaining at 1 uM measured at 25 mins; type: ADME, Microsome; conditions: read-out: Stability; outline: as §1

Compound | Selectivity ratio (UT7) | AUC(0-inf) [1] | Cmax [2] | inhibition (INH) (Rattus norvegicus) | clearance [3] | bioavailability [4] | remaining at 25 min, 1 µM [5] | remaining at 25 min, 1 µM [6]
O=S(=O)(N[C@H]1CCC[C@@H](c2nnc3cnc4[nH]ccc4n23)C1)C1CC1 (racemic) | 9 | 50 ng·h/mL | 10 ng/mL | 0% |  |  |  | 
O=S(=O)(N[C@]12CC[C@](c3nnc4cnc5[nH]ccc5n43)(CC1)CC2)C1CC1 | 225 | 410 ng·h/mL | 60 ng/mL | 31% | 51.7 mL/min/kg | 13% |  | 
CS(=O)(=O)N[C@H]1CC[C@@H](c2nnc3cnc4[nH]ccc4n23)C1 | 34 |  |  |  |  |  |  | 
COc1ccc(S(=O)(=O)N[C@H]2CC[C@@H](c3nnc4cnc5[nH]ccc5n34)C2)cc1 | 26 |  |  |  |  |  | 61% | 35%
CCCS(=O)(=O)N[C@H]1CC[C@@H](c2nnc3cnc4[nH]ccc4n23)C1 | > 20 |  |  |  |  |  |  | 
O=S(=O)(N[C@@H]1CCC[C@@H](c2nnc3cnc4[nH]ccc4n23)C1)C1CC1 (racemic) | > 10 |  |  |  |  |  |  | 
CCS(=O)(=O)N[C@H]1CC[C@@H](c2nnc3cnc4[nH]ccc4n23)C1 | 101 |  |  |  |  |  | 100% | 
O=S(=O)(N[C@H]1CC[C@@H](c2nnc3cnc4[nH]ccc4n23)C1)C1CCCC1 | 100 |  |  |  |  |  | 68% | 90%
O=S(=O)(N[C@H]1CC[C@@H](c2nnc3cnc4[nH]ccc4n23)C1)C1CCC1 | 227 | 860 ng·h/mL | 310 ng/mL | 40% | 41.7 mL/min/kg | 32% | 80% | 85%
O=S(=O)(N[C@H]1CC[C@@H](c2nnc3cnc4[nH]ccc4n23)C1)c1cccc(Cl)c1 | 54 |  |  |  |  |  | 6% | 8%
O=S(=O)(N[C@H]1CC[C@@H](c2nnc3cnc4[nH]ccc4n23)C1)C1CC1 | 17 | 1100 ng·h/mL | 230 ng/mL | 55% | 48.3 mL/min/kg | 29% | 98% | 100%
O=S(=O)(N[C@H]1CC[C@H](c2nnc3cnc4[nH]ccc4n32)CC1)C1CC1 | > 20 |  |  |  |  |  |  | 
c1cc2c(ncc3nnc(C4CCCCC4)n32)[nH]1 |  | 280 ng·h/mL | 170 ng/mL |  |  |  |  | 
O=S(=O)(N[C@H]1CC[C@@H](c2nnc3cnc4[nH]ccc4n23)C1)C1CCCCC1 | > 75 |  |  |  |  |  |  | 
O=S(=O)(N[C@H]1CC[C@@H](c2nnc3cnc4[nH]ccc4n23)C1)c1ccccc1 | 34 |  |  |  |  |  | 31% | 42%
